Experimental data: ChEMBL document CHEMBL4270612, “Discovery of dual GyrB/ParE inhibitors active against Gram-negative bacteria” (Eur J Med Chem, 2018)
≈ marks a conversion by molar mass, not a printed value.

What was measured:
Pseudomonas aeruginosa [1] = test: Antibacterial activity against Pseudomonas aeruginosa ARC4060 after 24 hrs by broth microdilution method; format: functional; conditions: ARC4060, 24 h
Summary of the method: (§1)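 Broth microdilution per CLSI. Bacterial suspension adjusted to 1×10^6 CFU/mL in cation-adjusted Mueller–Hinton broth and mixed 1:1 with 2-fold serial compound dilutions. Final DMSO 2.5% v/v. Plates incubated at 35 °C with shaking at 140 rpm for 24 h.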

Pseudomonas aeruginosa [2] = test: Antibacterial activity against Pseudomonas aeruginosa ARC3611 after 24 hrs by broth microdilution method; format: functional; conditions: ARC3611, 24 h; summary of the method: as §1
Pseudomonas aeruginosa [3] = test: Antibacterial activity against Pseudomonas aeruginosa ARC3607 after 24 hrs by broth microdilution method; format: functional; conditions: ARC3607, 24 h; summary of the method: as §1
Pseudomonas aeruginosa [4] = test: Antibacterial activity against Pseudomonas aeruginosa PAO1 after 24 hrs by broth microdilution method; format: functional; conditions: PAO1, 24 h; summary of the method: as §1
Acinetobacter baumannii [5] = test: Antibacterial activity against Acinetobacter baumannii ARC3485 after 24 hrs by broth microdilution method; format: functional; conditions: ARC3485, 24 h; summary of the method: as §1
Acinetobacter baumannii [6] = test: Antibacterial activity against Acinetobacter baumannii ARC3495 after 24 hrs by broth microdilution method; format: functional; conditions: ARC3495, 24 h; summary of the method: as §1
Enterobacter cloacae = test: Antibacterial activity against Enterobacter cloacae ARC3528 after 24 hrs by broth microdilution method; format: functional; conditions: ARC3528, 24 h; summary of the method: as §1
Acinetobacter baumannii [7] = test: Antibacterial activity against Acinetobacter baumannii ARC3486 after 24 hrs by broth microdilution method; format: functional; conditions: ARC3486, 24 h; summary of the method: as §1
Acinetobacter baumannii [8] = test: Antibacterial activity against Acinetobacter baumannii ARC2728 after 24 hrs by broth microdilution method; format: functional; conditions: ARC2728, 24 h; summary of the method: as §1
Acinetobacter baumannii [9] = test: Antibacterial activity against Acinetobacter baumannii ARC3657 after 24 hrs by broth microdilution method; format: functional; conditions: ARC3657, 24 h; summary of the method: as §1
Acinetobacter baumannii [10] = test: Antibacterial activity against Acinetobacter baumannii ARC3489 after 24 hrs by broth microdilution method; format: functional; conditions: ARC3489, 24 h; summary of the method: as §1
Acinetobacter baumannii [11] = test: Antibacterial activity against Acinetobacter baumannii ARC3658 after 24 hrs by broth microdilution method; format: functional; conditions: ARC3658, 24 h; summary of the method: as §1
Pseudomonas aeruginosa [12] = test: Antibacterial activity against Pseudomonas aeruginosa ARC3514 after 24 hrs by broth microdilution method; format: functional; conditions: ARC3514, 24 h
Summary of the method: (§2)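 Broth microdilution per CLSI. Bacterial suspension adjusted to 1×10^6 CFU/mL in cation-adjusted Mueller–Hinton broth and mixed 1:1 with 2-fold serial compound dilutions. Plates incubated at 35 °C with shaking at 140 rpm for 24 h.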

Acinetobacter baumannii [13] = test: Antibacterial activity against Acinetobacter baumannii ARC2779 after 24 hrs by broth microdilution method; format: functional; conditions: ARC2779, 24 h; summary of the method: as §1
Candida albicans = test: Antifungal activity against Candida albicans ATCC 90028 after 24 hrs by broth microdilution method; format: functional; conditions: ATCC 90028, 24 h
Staphylococcus aureus [14] = test: Antibacterial activity against methicillin-resistant Staphylococcus aureus USA100 after 24 hrs by broth microdilution method; format: functional; conditions: USA100, 24 h
Summary of the method: (§3)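 Broth microdilution per CLSI. Bacterial suspensions adjusted to 1×10^6 CFU/mL in cation-adjusted Mueller–Hinton broth, mixed 1:1 with 2-fold serial compound dilutions (final DMSO 2.5% v/v). Incubation 35 °C, 140 rpm, 24 h.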

Acinetobacter baumannii [15] = test: Antibacterial activity against Acinetobacter baumannii ARC2782 after 24 hrs by broth microdilution method; format: functional; conditions: ARC2782, 24 h; summary of the method: as §1
DNA gyrase subunit B = DNA gyrase subunit B (Escherichia coli, UniProt P0AES6); test: Inhibition of Escherichia coli GyrB (1 to 220 residues) expressed in Escherichia coli BL21(DE3)
[16] = Thermodynamic solubility of the compound at pH 7.4; format: physicochemical; conditions: buffer, read-out: Therm_solubility
Staphylococcus aureus [17] = test: Antibacterial activity against methicillin-resistant Staphylococcus aureus FQ-R after 24 hrs by broth microdilution method; format: functional; summary of the method: as §3
[18] = Protein binding in human plasma; format: ADME, cell-free; conditions: read-out: PPB (converted)
Pseudomonas aeruginosa [19] = test: Antibacterial activity against Pseudomonas aeruginosa ARC3504 after 24 hrs by broth microdilution method; format: functional; conditions: ARC3504, 24 h; summary of the method: as §1
Pseudomonas aeruginosa [20] = test: Antibacterial activity against Pseudomonas aeruginosa ARC3505 after 24 hrs by broth microdilution method; format: functional; conditions: ARC3505, 24 h; summary of the method: as §1
Staphylococcus aureus [21] = test: Antibacterial activity against Staphylococcus aureus ATCC 29213 after 24 hrs by broth microdilution method; format: functional; conditions: ATCC 29213, 24 h; summary of the method: as §1
Enterococcus faecalis = test: Antibacterial activity against Enterococcus faecalis ATCC 29212 after 24 hrs by broth microdilution method; format: functional; conditions: ATCC 29212, 24 h; summary of the method: as §1
Acinetobacter baumannii [22] = test: Antibacterial activity against Acinetobacter baumannii ARC3515 after 24 hrs by broth microdilution method; format: functional; conditions: ARC3515, 24 h; summary of the method: as §1
Pseudomonas aeruginosa [23] = test: Antibacterial activity against Pseudomonas aeruginosa ARC003 after 24 hrs by broth microdilution method; format: functional; conditions: ARC003, 24 h; summary of the method: as §1
Pseudomonas aeruginosa [24] = test: Antibacterial activity against Pseudomonas aeruginosa harboring MexABCDXY deletion mutant after 24 hrs by broth microdilution method; format: functional; summary of the method: as §3
Pseudomonas aeruginosa [25] = test: Antibacterial activity against Pseudomonas aeruginosa ARC3511 after 24 hrs by broth microdilution method; format: functional; conditions: ARC3511, 24 h; summary of the method: as §2
Acinetobacter baumannii [26] = test: Antibacterial activity against Acinetobacter baumannii ARC3493 after 24 hrs by broth microdilution method; format: functional; conditions: ARC3493, 24 h; summary of the method: as §1
Pseudomonas aeruginosa [27] = test: Antibacterial activity against Pseudomonas aeruginosa ARC3727 after 24 hrs by broth microdilution method; format: functional; conditions: ARC3727, 24 h; summary of the method: as §2
Pseudomonas aeruginosa [28] = test: Antibacterial activity against Pseudomonas aeruginosa ARC3729 after 24 hrs by broth microdilution method; format: functional; conditions: ARC3729, 24 h; summary of the method: as §1
Pseudomonas aeruginosa [29] = test: Antibacterial activity against Pseudomonas aeruginosa ARC3506 after 24 hrs by broth microdilution method; format: functional; conditions: ARC3506, 24 h; summary of the method: as §1
Escherichia coli = test: Antibacterial activity against tolC deficient Escherichia coli after 24 hrs by broth microdilution method; format: functional
Summary of the method: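 Broth microdilution per CLSI guidelines. Inoculum adjusted to 1×10^6 CFU/mL in cation-adjusted Mueller–Hinton broth, added 1:1 to 2-fold serial compound dilutions; final DMSO 2.5% v/v. Plates incubated 35 °C, 140 rpm, 24 h.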

Acinetobacter baumannii [30] = test: Antibacterial activity against Acinetobacter baumannii ARC3492 after 24 hrs by broth microdilution method; format: functional; conditions: ARC3492, 24 h; summary of the method: as §2
Pseudomonas aeruginosa [31] = test: Antibacterial activity against Pseudomonas aeruginosa ARC4063 after 24 hrs by broth microdilution method; format: functional; conditions: ARC4063, 24 h; summary of the method: as §2
Pseudomonas aeruginosa [32] = test: Antibacterial activity against Pseudomonas aeruginosa ARC3916 after 24 hrs by broth microdilution method; format: functional; conditions: ARC3916, 24 h; summary of the method: as §1
Pseudomonas aeruginosa [33] = test: Antibacterial activity against Pseudomonas aeruginosa ARC3606 after 24 hrs by broth microdilution method; format: functional; conditions: ARC3606, 24 h; summary of the method: as §1
Pseudomonas aeruginosa [34] = test: Antibacterial activity against Pseudomonas aeruginosa ARC3509 after 24 hrs by broth microdilution method; format: functional; conditions: ARC3509, 24 h; summary of the method: as §1
[35] = target: DNA topoisomerase 4 subunit B (Escherichia coli K-12, UniProt P20083); test: Inhibition of Escherichia coli ParE
[36] = Growth inhibition of human A549 cells; format: cell-based
Acinetobacter baumannii [37] = test: Antibacterial activity against Acinetobacter baumannii ARC2780 after 24 hrs by broth microdilution method; format: functional; conditions: ARC2780, 24 h; summary of the method: as §2
Acinetobacter baumannii [38] = test: Antibacterial activity against Acinetobacter baumannii ARC2781 after 24 hrs by broth microdilution method; format: functional; conditions: ARC2781, 24 h; summary of the method: as §2

Chain of DNA topoisomerase 4 subunit B (P20083 whole entry): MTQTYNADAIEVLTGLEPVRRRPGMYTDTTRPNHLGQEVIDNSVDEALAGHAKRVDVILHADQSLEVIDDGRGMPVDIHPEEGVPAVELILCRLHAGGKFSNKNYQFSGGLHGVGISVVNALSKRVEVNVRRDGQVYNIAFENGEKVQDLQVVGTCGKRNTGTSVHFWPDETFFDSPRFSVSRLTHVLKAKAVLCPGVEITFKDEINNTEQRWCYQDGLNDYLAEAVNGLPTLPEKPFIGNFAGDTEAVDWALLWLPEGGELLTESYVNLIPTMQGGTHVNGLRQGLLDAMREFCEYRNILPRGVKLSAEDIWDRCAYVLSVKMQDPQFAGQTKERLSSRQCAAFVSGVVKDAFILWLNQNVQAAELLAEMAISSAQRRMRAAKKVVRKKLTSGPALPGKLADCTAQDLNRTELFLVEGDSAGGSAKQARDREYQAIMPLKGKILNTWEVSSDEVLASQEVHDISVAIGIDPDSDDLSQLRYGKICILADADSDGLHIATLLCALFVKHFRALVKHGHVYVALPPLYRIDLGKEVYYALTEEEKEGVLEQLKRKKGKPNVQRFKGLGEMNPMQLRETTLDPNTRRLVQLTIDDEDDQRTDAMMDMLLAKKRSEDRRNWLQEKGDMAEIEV

SMILES: CCNC(=O)Nc1cc(-c2nc(C3CC3)cs2)c(-c2cc(-c3n[nH]c(=O)o3)cnc2N2C3CCC2CN(C)C3)cn1
- MIC (Pseudomonas aeruginosa [1]): 4 µg/mL (≈ 6.97 µM)
- MIC (Pseudomonas aeruginosa [2]): 4 µg/mL (≈ 6.97 µM)
- MIC (Pseudomonas aeruginosa [3]): 4 µg/mL (≈ 6.97 µM)
- MIC (Pseudomonas aeruginosa [4]): 1.14 µg/mL (≈ 1.99 µM)
- MIC (Acinetobacter baumannii [5]): 2 µg/mL (≈ 3.49 µM)
- MIC (Acinetobacter baumannii [6]): 0.5 µg/mL (≈ 0.872 µM)
- MIC (Enterobacter cloacae): 16 µg/mL (≈ 27.9 µM)
- MIC (Acinetobacter baumannii [7]): 2 µg/mL (≈ 3.49 µM)
- MIC (Acinetobacter baumannii [8]): 1 µg/mL (≈ 1.74 µM)
- MIC (Acinetobacter baumannii [9]): 2 µg/mL (≈ 3.49 µM)
- MIC (Acinetobacter baumannii [10]): 1 µg/mL (≈ 1.74 µM)
- MIC (Acinetobacter baumannii [11]): 1 µg/mL (≈ 1.74 µM)
- MIC (Pseudomonas aeruginosa [12]): 2 µg/mL (≈ 3.49 µM)
- MIC (Acinetobacter baumannii [13]): 1 µg/mL (≈ 1.74 µM)
- MIC (Candida albicans): > 64 µg/mL
- MIC (Staphylococcus aureus [14]): < 0.06 µg/mL
- MIC (Acinetobacter baumannii [15]): 1 µg/mL (≈ 1.74 µM)
- IC50 (DNA gyrase subunit B): 2 nM
- solubility thermodynamic [16]: 65.8 µM (≈ 37.7 µg/mL)
- MIC (Staphylococcus aureus [17]): < 0.06 µg/mL
- fraction unbound [18]: 0.149
- MIC (Pseudomonas aeruginosa [19]): 4 µg/mL (≈ 6.97 µM)
- MIC (Pseudomonas aeruginosa [20]): 4 µg/mL (≈ 6.97 µM)
- MIC (Staphylococcus aureus [21]): < 0.06 µg/mL
- MIC (Enterococcus faecalis): < 0.06 µg/mL
- MIC (Acinetobacter baumannii [22]): 2 µg/mL (≈ 3.49 µM)
- MIC (Pseudomonas aeruginosa [23]): 1 µg/mL (≈ 1.74 µM)
- MIC (Pseudomonas aeruginosa [24]): 0.23 µg/mL (≈ 0.401 µM)
- MIC (Pseudomonas aeruginosa [25]): 1 µg/mL (≈ 1.74 µM)
- MIC (Acinetobacter baumannii [26]): 1 µg/mL (≈ 1.74 µM)
- MIC (Pseudomonas aeruginosa [27]): 4 µg/mL (≈ 6.97 µM)
- MIC (Pseudomonas aeruginosa [28]): 4 µg/mL (≈ 6.97 µM)
- MIC (Pseudomonas aeruginosa [29]): 2 µg/mL (≈ 3.49 µM)
- MIC (Escherichia coli): 0.11 µg/mL (≈ 0.192 µM)
- MIC (Acinetobacter baumannii [30]): 1 µg/mL (≈ 1.74 µM)
- MIC (Pseudomonas aeruginosa [31]): 4 µg/mL (≈ 6.97 µM)
- MIC (Pseudomonas aeruginosa [32]): 2 µg/mL (≈ 3.49 µM)
- MIC (Pseudomonas aeruginosa [33]): 4 µg/mL (≈ 6.97 µM)
- MIC (Pseudomonas aeruginosa [34]): 4 µg/mL (≈ 6.97 µM)
- IC50 [35]: 3 nM
- GI50 [36]: > 25000 nM
- MIC (Acinetobacter baumannii [37]): 0.5 µg/mL (≈ 0.872 µM)
- MIC (Acinetobacter baumannii [38]): 0.25 µg/mL (≈ 0.436 µM)
